Test [1] deals with FL5.12. As to the kind of experiment: Downregulation of CD98 expression level in mouse FL5.12A cells at 2.5 uM measured at 3 hrs by flow cytometric analysis. Format: functional. In a few lines:
(§1)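 FL5.12 cells treated at 2.5 µM. Nutrient transporter loss measured as mean ± SEM. Vacuolation scored semi-quantitatively from 0 to 84, roughly twice the percent of cytosol occupied by vacuoles, mean ± SEM.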
(In flow cytometry, cells or beads pass a laser one at a time.)

Test [2] concerns FL5.12. The test is described as follows: Cytotoxicity against mouse FL5.12A cells after 48 hrs by DAPI staining-based flow cytometric analysis. Type of test: functional, cell-based. Conditions: FL5.12, 48 h.
For test [3], the system named is FL5.12. As to the kind of experiment: Induction of vacuolation in mouse FL5.12A cells assessed as vacuolation score at 2.5 uM measured at 3 hrs by fluorescence microscopic analysis. Format: functional. In a few lines:
as §1

In test [4] the test system is FL5.12. As to the kind of experiment: Downregulation of CD98 expression level in mouse FL5.12A cells at 50 uM measured at 3 hrs by flow cytometric analysis.
In test [5] the test system is FL5.12. As to the kind of experiment: Induction of vacuolation in mouse FL5.12A cells assessed as vacuolation score at 50 uM measured at 3 hrs by fluorescence microscopic analysis. Type of test: functional.
Test [6] deals with FL5.12. The test is described as follows: Downregulation of CD98 expression level in mouse FL5.12A cells at 30 uM measured at 3 hrs by flow cytometric analysis. Format: functional.
The test system of test [7] is FL5.12. The test is described as follows: Induction of vacuolation in mouse FL5.12A cells assessed as vacuolation score at 30 uM measured at 3 hrs by fluorescence microscopic analysis. Format: functional.

As usually defined, the IC50 is the point on the concentration scale where inhibition reaches its midpoint. On to `CCCCCCCCc1ccc(CO[C@@H]2CN[C@@H](CO)C2)cc1.Cl`, for which the Activity with FL5.12 [1] was found to be 63%; with FL5.12 [3], 33. This molecule yielded an IC50 in the test with FL5.12 [2] of 2 µM.
In the same order, the values of `CCCCCCCCc1ccc(CO[C@H]2CN[C@H](CO)C2)cc1.Cl` are 48%, 47 and 3 µM.
The corresponding values for `CCCCCCCCc1ccc([C@H]2CCN[C@@H]2CO)cc1.Cl` are 54%, 81 and 1.9 µM.
In the case of `CCCCCC/C=C/c1ccc([C@H]2CCN[C@@H]2CO)cc1.Cl`, the Activity with FL5.12 [1] was found to be 58%; with FL5.12 [3], 84. Further, the half-inhibitory concentration (IC50) with FL5.12 [2] amounted to 1.7 µM.
In the same order, the values of `CCCCCCCCc1ccc([C@@H]2CCN[C@H]2CO)cc1.Cl` are 47%, 53 and 1.7 µM.
In the same order, the values of `CCCCCCCCCCCC/C=C/c1ccc(CO[C@@H]2CN[C@@H](CO)C2)cc1.Cl` are 19%, 8 and 5.1 µM.
In the same order, the values of `CCCC/C=C/c1ccc(CO[C@@H]2CN[C@@H](CO)C2)cc1.Cl` are 30%, 0 and 5.5 µM.
Take `CCCCCCCCc1ccc([C@H]2CCN(C(C)=O)[C@@H]2CO)cc1`: the Activity was 40% in the test with FL5.12 [1] and 0 in the test with FL5.12 [3]. Besides, in the test with FL5.12 [2], it took 39.7 µM to reach half-maximal inhibition (IC50).
The corresponding values for `CCCCCCCCCC/C=C/c1ccc(CO[C@@H]2CN[C@@H](CO)C2)cc1.Cl` are 52%, 33 and 2.8 µM.
For `CCCCCC/C=C/c1ccc([C@H]2CCN(C(C)=O)[C@@H]2CO)cc1`, the values for the Activity in the test with FL5.12 [1] and in the test with FL5.12 [3] were 40% and 2, respectively. The molecule further showed a half-inhibitory concentration (IC50) with FL5.12 [2] of 46.2 µM.
The corresponding values for `CCCCCCCCCCCCc1ccc(CO[C@H]2CN[C@H](CO)C2)cc1.Cl` are 14%, 30 and 3.9 µM.
Take `CCCCCCCCCCCCO[C@@H]1CN[C@@H](CO)C1.Cl`: the Activity in the test with FL5.12 [1] stood at 57%; in the test with FL5.12 [3], 53. Also, the IC50 in the test with FL5.12 [2] amounted to 1.2 µM.
For `CCCCCCCCc1ccc(CO[C@H]2C[C@H](CO)N(C(C)=O)C2)cc1`, the Activity with FL5.12 [4] turned out to be 37%; with FL5.12 [5], 1. This molecule also came in with an IC50 in the test on FL5.12 [2] of 29.7 µM.
Regarding `CCCCCCCCc1ccc(CO[C@@H]2C[C@@H](CO)N(C(=N)N)C2)cc1.Cl.Cl`, the Activity with FL5.12 [6] is given as 34%; with FL5.12 [7], 0. The same molecule came in with a half-inhibitory concentration (IC50) with FL5.12 [2] of 17.3 µM.
Regarding `CCCCCCCCCCCCCCc1ccc(CO[C@@H]2CN[C@@H](CO)C2)cc1.Cl`, the values for the Activity with FL5.12 [1] and with FL5.12 [3] were 12% and 4, respectively. In the test with FL5.12 [2], this molecule displayed an IC50 of 10.5 µM.
The corresponding values for `CCCCCCCCC/C=C/CO[C@@H]1CN[C@@H](CO)C1.Cl` are 34%, 9 and 2.6 µM.
Regarding `CCCCCCCCCC/C=C/c1ccc(CO[C@H]2CN[C@H](CO)C2)cc1.Cl`, the Activity with FL5.12 [1] is on record as 40%; in the test with FL5.12 [3] it was 76. This molecule also gave an IC50 with FL5.12 [2] of 2.4 µM.
`CCCCCC/C=C/c1ccc(CO[C@H]2CN[C@H](CO)C2)cc1.Cl`: the Activity with FL5.12 [1] stood at 41%; with FL5.12 [3] it was 70. The same molecule had an IC50 in the test on FL5.12 [2] of 2.4 µM.
In the same order, the values of `CCCCCCCCC/C=C/CO[C@H]1CN[C@H](CO)C1.Cl` are 30%, 20 and 3.3 µM.
On to `CCCC/C=C/c1ccc(CO[C@H]2CN[C@H](CO)C2)cc1.Cl`, for which the Activity was 9% in the test on FL5.12 [1] and 5 in the test on FL5.12 [3]. Inhibition in the test on FL5.12 [2] was half-maximal at 5.7 µM (IC50).
On to `CCCCCCCCCCCC/C=C/c1ccc(CO[C@H]2CN[C@H](CO)C2)cc1.Cl`, for which the Activity with FL5.12 [1] was determined as 20%; in the test with FL5.12 [3], 1. In the test on FL5.12 [2], this molecule came in with an IC50 of 7.3 µM.
The corresponding values for `CCCCCCc1ccc(CO[C@@H]2CN[C@@H](CO)C2)cc1.Cl` are 30%, 0 and 2.7 µM.
The corresponding values for `CCCCCC/C=C/c1ccc(CO[C@@H]2CN[C@@H](CO)C2)cc1.Cl` are 64%, 27 and 1.4 µM.
On to `CCCCCCCCc1ccc(CO[C@H]2C[C@H](CO)N(C(=N)N)C2)cc1.Cl.Cl`, for which the Activity in the test on FL5.12 [6] is reported as 35%; in the test on FL5.12 [7] it was 0. In the test on FL5.12 [2], this molecule showed an IC50 of 14.2 µM.
For `CCCCCC/C=C/c1ccc(CO[C@H]2C[C@H](CO)N(C)C2)cc1.Cl`, the figures for the Activity with FL5.12 [1] and with FL5.12 [3] were 31% and 26, respectively. In addition, in the test on FL5.12 [2], half-maximal inhibition (IC50) was put at 1.9 µM.
The corresponding values for `CCCCCCCCCCc1ccc(CO[C@H]2CN[C@H](CO)C2)cc1.Cl` are 28%, 36 and 3.6 µM.
In the same order, the values of `CCCCCCCCCCCCCCc1ccc(CO[C@H]2CN[C@H](CO)C2)cc1.Cl` are 19%, 3 and 5.7 µM.
The corresponding values for `CCCCCCCCCCCCc1ccc(CO[C@@H]2CN[C@@H](CO)C2)cc1.Cl` are 13%, 3 and 10.1 µM.
For the molecule `CCCCCCCCCCCCO[C@H]1CN[C@H](CO)C1.Cl`, the Activity is recorded as 45% with FL5.12 [1] and 36 with FL5.12 [3]. This molecule came in with an IC50 in the test with FL5.12 [2] of 2.5 µM.
For the molecule `CCCCCCCCCCCCC/C=C/[C@@H](O)[C@H](CO)NC(C)=O` (stereo in doubt; 9), the results for the Activity in the test on FL5.12 [4] and in the test on FL5.12 [5] were 47% and 0, respectively. In the test with FL5.12 [2], this molecule showed an IC50 of 33 µM.
With `CCCCCCCCCCCCCCC[C@@H](O)[C@@H](N)CO` [DIHYDROSPINGOSINE], the Activity worked out at 47% with FL5.12 [1] and 38 with FL5.12 [3]. The molecule also registered an IC50 in the test on FL5.12 [2] of 3.5 µM.
In the same order, the values of `CCCCCCCCCCCCC/C=C/[C@@H](O)[C@H](CO)N(C)C` [DIMETHYLSPINGOSINE] are 69%, 72 and 0.8 µM.
The corresponding values for `CCCCCCCCc1ccc(CCC(N)(CO)CO)cc1` [FINGOLIMOD] are 68%, 82 and 2.4 µM.
In the case of `CCCCCCCCCCCCC/C=C/[C@@H](O)[C@@H](N)CO` [SPHINGOSINE], the Activity in the test with FL5.12 [1] came out at 48%; in the test on FL5.12 [3], 57. Moreover, it took 3.6 µM to reach half-maximal inhibition in the test with FL5.12 [2] (IC50).

These data come from ChEMBL document CHEMBL4425177, “Effects of stereochemistry, saturation, and hydrocarbon chain length on the ability of synthetic constrained azacyclic sphingolipids to trigger nutrient transporter down-regulation, vacuolation, and cell death” (Bioorg Med Chem, 2016).
